# Measurements pooled from the literature.
# Protocols differ between the studies behind these lines.
Structure (SMILES),test,system,setting,measurement,value
COc1ncccc1-c1cnn2ccc(N3CCN(C(=O)OC(C)C)CC3)nc12,,"mouse, plasma","oral, 10 mg/kg",bioavailability,~100%
CSc1sc(C)cc1-c1nsc(=O)o1,chemical stability,culture medium,,half-life,110 min
CCN(CC)CCCC[C@H](NC(=O)[C@H](CC(C)C)NC(=O)[C@H](C)NC(=O)[C@H](Cc1ccccc1)NC(=O)c1ccc(C(C)(C)C)cc1)C(=O)N[C@@H](CO)C(=O)OC,,"male Swiss mouse, plasma","intraperitoneal, 10 mg/kg",bioavailability,25%
NS(=O)(=O)c1ccc(Cc2c(-c3cccc(-c4ccccc4)c3)nn(-c3nc(C(=O)O)cs3)c2C2CC2)cc1,,"male CD-1 mouse, plasma","oral, 50 mg/kg",bioavailability,~50%
Cc1cc(C)nc(Nc2ncc(C(=O)NCCc3c(C)[nH]c4ccccc34)cn2)c1,metabolic stability,"rat, liver microsomes",1 µM,half-life,3.8 min
C[C@]12CC[C@H](n3ccnc3)CC1=CC[C@@H]1[C@@H]2CC[C@]2(C)C(n3cnc4ccccc43)=CC[C@@H]12.Cl,,"male CD-1 mouse, plasma","intravenous, 1 mg/kg",AUC(0-t),2040 ng·h/mL
Cc1cc(-c2nsc(=O)o2)c(S(C)(=O)=O)s1,chemical stability,culture medium,,half-life,13.5 min
O=C(NC1CCCCC1)Oc1ccc(-c2ccccc2)cc1,metabolic stability,"male Wistar rat, liver S9","1 µM, pH 7.4",half-life,19 min
O=C(Nc1nccs1)C(c1cc(F)ccc1O)N1Cc2ccc(-c3ccc(N4CCNCC4)cc3)cc2C1=O (centres unmarked),,"mouse, plasma","oral, 20 mg/kg",bioavailability,3%
O=C(NC1CCCCC1)Oc1ccc2ccccc2c1,metabolic stability,"male Wistar rat, liver S9","1 µM, pH 7.4",half-life,5 min
CCC[C@@](N)(CO)CCc1ccc(OCCCCCC(C)C)cc1,,"mouse, plasma","intravenous, 5 mg/kg",AUC(0-t),0.714 µM·h
